Here are results for 32 compounds from ChEMBL document CHEMBL2434891, “Design, synthesis, and in vitro cancer cell growth inhibition evaluation and antimalarial testing of trioxanes installed in cyclic 2-enoate substructures” (Eur J Med Chem, 2013).

The structures appear in SMILES notation. Converted amounts (≈) assume the structure as drawn. The source made the active and inactive calls. No cut-off for these calls is given here.

As usually defined, the IC50 is the concentration that inhibits the measured activity by half.

One experiment has as its system A549. Briefly: Cytotoxicity against human A549 cells after 72 hrs by SRB assay. To be noted: A549, 72 h. It counts as functional, cell-based. The gist of the method:
(§1)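 Adherent cells grown at 37 °C and 5% CO2. Seeded at 1×10^4/well 24 h before dosing, then 72 h at 10–0.01 µg/mL final. Fixed with cold 50% TCA, stained with 0.4% SRB, dye extracted in 10 mM Tris, read at 540 nm.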
A general note: Sulforhodamine B stains cellular protein and so reports cell mass.

The next experiment deals with HCT-116. Briefly: Cytotoxicity against human HCT116 cells after 72 hrs by SRB assay. The format is functional, cell-based. To be noted: HCT-116, 72 h. The gist of the method:
as §1

For another experiment, the system named is MV4-11. Briefly: Antiproliferative activity against human MV4-11 cells after 72 hrs by MTT assay. The settings on record: MV4-11, 72 h. It counts as functional, cell-based.
The test system of a further experiment is BALB/3T3. Briefly: Cytotoxicity against mouse BALB/3T3 cells after 72 hrs by SRB assay. The format is cell-based. To be noted: BALB/3T3, 72 h. The gist of the method: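 Adherent cells grown at 37 °C and 5% CO2. A549 and HCT116 were in RPMI 1640/OptiMEM (50:50) with 5% FBS; BALB/3T3 in Dulbecco medium with 10% FBS and pyruvate. Seeded at 1×10^4/well 24 h before dosing, then 72 h at 10–0.01 µg/mL final. Fixed with cold 50% TCA, stained with 0.4% SRB, dye extracted in 10 mM Tris, read at 540 nm.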

The test system of a further experiment is L6. Briefly: Cytotoxicity against rat L6 cells after 70 hrs by alamar blue assay. To be noted: L6, 70 h. A general note: Alamar Blue is a resazurin reagent that responds to reducing activity.
For another experiment, the system named is Plasmodium falciparum. As to the kind of experiment: Antimalarial activity against erythrocytic stage of Plasmodium falciparum NF54 infected in RBC after 48 hrs by [3H]-hypoxanthine incorporation assay. It counts as functional, organism-based.
Experiment [1] is described as follows: Binding affinity to hemin assessed as hemin-induced oxidative damage in 0.1 M tris buffer at pH 9 at 25 to 500 uM after 2 hrs by UV-vis absorption spectroscopy in presence of methylene blue. The gist of the method:
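Methylene blue (10 µM) used as substrate for heme-catalysed oxidation. Compound incubated 2 h at 37 °C with hemin (6 µM) and methylene blue in 60% 0.1 M Tris buffer (pH 9.0) and 40% DMSO. Mixture absorbance then read by UV–vis spectrophotometry.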

Experiment [2] is described as follows: Binding affinity to hemin assessed as complexation of hemin-endoperoxides in 0.1 M tris buffer at pH 9 at 25 to 500 uM after 24 hrs by UV-vis absorption spectroscopy. The procedure, abridged: (§2)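 Hemin held at 6 µM with compound at 0–500 µM in 60% 0.1 M Tris buffer (pH 9.0) and 40% DMSO. Mixtures incubated 12 h or 24 h.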
Experiment [3] can be described thus: Binding affinity to hemin assessed as complexation of hemin-endoperoxides in 0.1 M tris buffer at pH 9 at 25 to 500 uM after 12 hrs by UV-vis absorption spectroscopy. The gist of the method: as §2

On to `COc1ccc(C2C[C@]34OO[C@](C)(C=C3C(=O)O2)C(c2ccc([N+](=O)[O-])cc2)O4)cc1` (stereo partly drawn), for which the IC50 was determined as 8.44 µM in the experiment with A549, 7.5 µM in the experiment on HCT-116, 0.735 µM with MV4-11 and 7.36 µM with BALB/3T3.
`COC(=O)C1=C[C@]23CCCC[C@@H]2O[C@@]1(C)OO3` returned an IC50 in the experiment with MV4-11 of 8.08 µM.
For the compound `C[C@]12C=C3C(=O)OC(c4ccc(C(F)(F)F)cc4)C[C@@]3(OO1)OC2c1ccccc1` (stereo partly drawn), the IC50 in the experiment with A549 is 10.9 µM; with HCT-116 it was 7.43 µM; with MV4-11, 0.779 µM; in the experiment with BALB/3T3, 9.01 µM.
As for `C[C@]12C=C3C(=O)CCC[C@@]3(OO1)OC2c1ccc([N+](=O)[O-])cc1` (stereo partly drawn), in the experiment with MV4-11, the 50% inhibitory concentration (IC50) was > 31 µM.
The same measure, in the same setting: next, `COc1cccc(C2C[C@]34OO[C@](C)(C=C3C(=O)O2)C(C)O4)c1` (stereo partly drawn): 7.76 µM.
As for `COc1ccc(C2O[C@]34CCCC(=O)C3=C[C@@]2(C)OO4)cc1` (stereo partly drawn), the concentration for half-maximal inhibition (IC50) in the experiment on L6 was 4.5 µg/mL (≈ 14.9 µM); with MV4-11, > 33 µM; in the experiment with Plasmodium falciparum it was 3.41 µg/mL (≈ 11.3 µM).
Regarding `C[C@]12C=C3C(=O)OC(c4ccc(C(F)(F)F)cc4)C[C@@]3(OO1)OC2c1ccc(Br)cc1` (stereo partly drawn), half-maximal inhibition with MV4-11 (IC50) was put at 5.51 µM.
Turning to `COc1ccc(C2O[C@]34CC(c5ccccc5)(c5ccccc5)OC(=O)C3=C[C@@]2(C)OO4)cc1` (stereo partly drawn), the IC50 in the experiment on L6 turned out to be 1.9 µg/mL (≈ 4.16 µM); with MV4-11, 3.78 µM; in the experiment on Plasmodium falciparum, 4.2 µg/mL (≈ 9.2 µM).
`COc1ccc(C2C[C@]34OO[C@](C)(C=C3C(=O)O2)C(C)O4)cc1OC` (stereo partly drawn) gave an IC50 in the experiment with MV4-11 of 11.1 µM.
With `CC(C)(C)OC(=O)N1C(=O)C2=C[C@@]3(C)OO[C@]2(CC1c1ccc(Cl)cc1)OC3c1ccccc1` (stereo partly drawn), the half-maximal inhibitory concentration (IC50) was found to be 6.66 µM in the experiment with A549, 6.02 µM in the experiment on HCT-116, 0.517 µM with MV4-11 and 5.46 µM in the experiment with BALB/3T3.
As for `COc1ccc(C2C[C@]34OO[C@](C)(C=C3C(=O)O2)C(c2ccccc2)O4)cc1OC` (stereo partly drawn), the IC50 is > 24 µM in the experiment on A549; 11.7 µM with HCT-116; 0.52 µg/mL (≈ 1.27 µM) with L6; 0.901 µM with MV4-11; 3.28 µg/mL (≈ 7.99 µM) in the experiment with Plasmodium falciparum; 10.1 µM with BALB/3T3.
Turning to `C[C@]12C=C3C(=O)OC(c4ccccc4Br)C[C@@]3(OO1)OC2c1ccc([N+](=O)[O-])cc1` (stereo partly drawn), the IC50 in the experiment with A549 amounted to 11.6 µM; in the experiment with HCT-116 it was 7.08 µM; in the experiment with MV4-11, 0.837 µM; in the experiment with BALB/3T3, 7.53 µM.
Turning to `C[C@]12C=C3C(=O)OC(c4ccccc4)(c4ccccc4)C[C@@]3(OO1)OC2c1ccc(Cl)cc1` (stereo partly drawn), the results for the half-maximal inhibitory concentration (IC50) in the experiment on L6, in the experiment with MV4-11 and in the experiment on Plasmodium falciparum were 2.03 µg/mL (≈ 4.4 µM), 3.6 µM and 9.88 µg/mL (≈ 21.4 µM), respectively.
`COc1ccc(C2O[C@]34CC(c5ccc(Cl)cc5)N(C(=O)OC(C)(C)C)C(=O)C3=C[C@@]2(C)OO4)cc1` (stereo partly drawn): the 50% inhibitory concentration (IC50) came to 6.32 µM in the experiment with A549, 5.56 µM in the experiment on HCT-116, 0.661 µM in the experiment on MV4-11 and 6.87 µM in the experiment on BALB/3T3.
Take `CC1O[C@]23CC(c4cccc(Cl)c4)OC(=O)C2=C[C@@]1(C)OO3` (stereo partly drawn): half-maximal inhibition with MV4-11 (IC50) required 7.31 µM.
As to `CC1O[C@]23CC(c4ccc(Br)cc4)OC(=O)C2=C[C@@]1(C)OO3` (stereo partly drawn), the concentration for half-maximal inhibition (IC50) with A549 was 13 µM; with HCT-116 it was 9.2 µM; in the experiment on MV4-11 it was 0.98 µM; in the experiment with BALB/3T3 it was 12 µM.
With `COc1ccc(C2O[C@]34CC(c5ccc(F)cc5)OC(=O)C3=C[C@@]2(C)OO4)cc1` (stereo partly drawn), the concentration for half-maximal inhibition (IC50) in the experiment with A549 came out at 11.8 µM; in the experiment with HCT-116, 8.08 µM; with L6, 0.5 µg/mL (≈ 1.26 µM); with MV4-11, 0.582 µM; in the experiment on Plasmodium falciparum it was 1.68 µg/mL (≈ 4.22 µM); in the experiment on BALB/3T3, 9.06 µM.
On to `CC1O[C@]23CC(c4ccc(C(F)(F)F)cc4)OC(=O)C2=C[C@@]1(C)OO3` (stereo partly drawn), for which the IC50 amounted to 13.9 µM with A549, 9.49 µM in the experiment on HCT-116, 0.895 µM with MV4-11 and 12.5 µM in the experiment with BALB/3T3.
With `C[C@]12C=C3C(=O)OC(c4ccc(Cl)cc4)C[C@@]3(OO1)OC2c1ccc(Br)cc1` (stereo partly drawn), the IC50 with MV4-11 came to 4.21 µM.
In the experiment on MV4-11, `COc1ccc(C2O[C@]34CC(c5ccc(OC)c(OC)c5)OC(=O)C3=C[C@@]2(C)OO4)cc1` (stereo partly drawn) yielded an IC50 of 4.38 µM.
Take `C[C@]12C=C3C(=O)OC(c4ccc(Cl)cc4)C[C@@]3(OO1)OC2c1ccc([N+](=O)[O-])cc1` (stereo partly drawn): the 50% inhibitory concentration (IC50) in the experiment on A549 was determined as 8.28 µM; with HCT-116, 7.37 µM; in the experiment on MV4-11 it was 0.593 µM; with BALB/3T3, 8.21 µM. Further, the result in experiment [1], in [2] and in experiment [3] was Active.
With `C[C@]12C=C3C(=O)CC(c4ccccc4)C[C@@]3(OO1)OC2c1ccc([N+](=O)[O-])cc1` (stereo partly drawn), the IC50 turned out to be 5.6 µg/mL (≈ 14.2 µM) in the experiment on L6, 6.53 µM with MV4-11 and 3.1 µg/mL (≈ 7.88 µM) in the experiment on Plasmodium falciparum.
For the compound `C[C@]12C=C3C(=O)OC(c4cccc(Cl)c4)C[C@@]3(OO1)OC2c1ccc([N+](=O)[O-])cc1` (stereo partly drawn), the result in experiment [1], in experiment [2] and in experiment [3] was Active. In the experiment on MV4-11, this compound had an IC50 of 3.91 µM.
Consider `CC(C)(C)OC(=O)N1C(=O)C2=C[C@@]3(C)OO[C@]2(CC1c1ccc(Cl)cc1)OC3c1ccc([N+](=O)[O-])cc1` (stereo partly drawn), for which the half-maximal inhibitory concentration (IC50) in the experiment with A549 came out at 6.22 µM; in the experiment on HCT-116, 5.54 µM; with L6, 1.16 µg/mL (≈ 2.19 µM); in the experiment with MV4-11 it was 0.501 µM; in the experiment with Plasmodium falciparum, 1.97 µg/mL (≈ 3.72 µM); in the experiment with BALB/3T3, 6.67 µM.
In the experiment on MV4-11, `COc1ccc(C2O[C@]34CC(c5ccccc5)CC(=O)C3=C[C@@]2(C)OO4)cc1` (stereo partly drawn) displayed a half-maximal inhibitory concentration (IC50) of 6.5 µM. This lies in the single-digit micromolar range.
Consider `COc1ccc(C2C[C@]34OO[C@](C)(C=C3C(=O)O2)C(c2ccc([N+](=O)[O-])cc2)O4)cc1OC` (stereo partly drawn), for which the IC50 is 7.73 µM with A549, 6.79 µM with HCT-116, 0.911 µM in the experiment on MV4-11 and 7.2 µM in the experiment on BALB/3T3. In addition, the outcome in experiment [1], in [2] and in experiment [3] was Active.
On to `COc1ccc(C2O[C@]34CC(c5ccc(C(F)(F)F)cc5)OC(=O)C3=C[C@@]2(C)OO4)cc1` (stereo partly drawn), for which the 50% inhibitory concentration (IC50) in the experiment on MV4-11 came out at 4.84 µM. In other words, the single-digit micromolar range.
Same read-out and setting: next, `CC1O[C@]23CC(c4ccc(F)cc4)OC(=O)C2=C[C@@]1(C)OO3` (stereo partly drawn): 6.89 µM.
With `C[C@]12C=C3C(=O)OC(c4ccccc4)(c4ccccc4)C[C@@]3(OO1)OC2c1ccc([N+](=O)[O-])cc1` (stereo partly drawn), the 50% inhibitory concentration (IC50) in the experiment on L6 is 3.49 µg/mL (≈ 7.4 µM); in the experiment on MV4-11, 3.79 µM; in the experiment on Plasmodium falciparum it was 5.25 µg/mL (≈ 11.1 µM).
`COc1ccc(C2O[C@]34CC(c5ccc(Cl)cc5)OC(=O)C3=C[C@@]2(C)OO4)cc1` (stereo partly drawn) yielded an IC50 in the experiment on MV4-11 of 4.31 µM. This counts as single-digit micromolar.
For `COC(=O)c1ccc(C2O[C@]34CC(c5ccccc5)(c5ccccc5)OC(=O)C3=C[C@@]2(C)OO4)cc1` (stereo partly drawn), the IC50 with L6 was found to be 1.67 µg/mL (≈ 3.45 µM); in the experiment on MV4-11, 2.99 µM; with Plasmodium falciparum it was 5.62 µg/mL (≈ 11.6 µM).
`CC1O[C@]23CC(c4ccc(Cl)cc4)N(C(=O)OC(C)(C)C)C(=O)C2=C[C@@]1(C)OO3` (stereo partly drawn): the IC50 in the experiment with A549 stood at 7.2 µM; in the experiment with HCT-116 it was 7.3 µM; in the experiment on MV4-11, 1.04 µM; in the experiment on BALB/3T3 it was 6.21 µM.
